In data set [1] the test system is Hepatocyte. Description: Cytotoxicity in hepatocytes isolated from CYP activator dexamethasone-treated C57BL/6J mouse at 5 uM after 18 hrs by LDH assay relative to control. The format is ADME, cell-based. The method, boiled down: (§1)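 Hepatocytes from mice pretreated with dexamethasone to induce CYP enzymes; compounds at 1 or 5 µM. Cytotoxicity read as LDH release after drug exposure (text gives 16 hr, legend 18 hr). Values are averages of duplicate experiments.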

Data set [2] in a line: Toxicity in liver microsomes isolated from CYP activator dexamethasone-treated Sprague-Dawley rat assessed as induction of mitochondrial permeability transition by measuring mitochondrial swelling at 50 uM measured after 30 mins in presence of NADPH. Further details: species or system Microsome; call rule not given here. As to conditions: 0.5 h. The method, boiled down:
(§2)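 Compound (50 µM) incubated with dexamethasone-treated rat liver microsomes at 37 °C, with or without NADPH, for 30 min. Isolated mitochondrial fraction then added. Swelling followed as absorbance change at 540 nm over time, and area over the curve integrated as the MPT index. Mean ± SD, n = 3.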
For orientation: Liver microsomes are vesicles of endoplasmic reticulum, rich in cytochrome P450 enzymes.

The nature of data set [3]: Toxicity in liver microsomes isolated from CYP activator dexamethasone-treated Sprague-Dawley rat assessed as induction of mitochondrial permeability transition by measuring mitochondrial swelling at 50 uM measured after 30 mins in absence of NADPH. Also on record: species or system Microsome. As to conditions: 0.5 h. A digest of the protocol:
as §2

Data set [4] addresses T1, Solute carrier family 22 member 12 (Homo sapiens, UniProt Q96S37).
T1 sequence (Q96S37 whole entry): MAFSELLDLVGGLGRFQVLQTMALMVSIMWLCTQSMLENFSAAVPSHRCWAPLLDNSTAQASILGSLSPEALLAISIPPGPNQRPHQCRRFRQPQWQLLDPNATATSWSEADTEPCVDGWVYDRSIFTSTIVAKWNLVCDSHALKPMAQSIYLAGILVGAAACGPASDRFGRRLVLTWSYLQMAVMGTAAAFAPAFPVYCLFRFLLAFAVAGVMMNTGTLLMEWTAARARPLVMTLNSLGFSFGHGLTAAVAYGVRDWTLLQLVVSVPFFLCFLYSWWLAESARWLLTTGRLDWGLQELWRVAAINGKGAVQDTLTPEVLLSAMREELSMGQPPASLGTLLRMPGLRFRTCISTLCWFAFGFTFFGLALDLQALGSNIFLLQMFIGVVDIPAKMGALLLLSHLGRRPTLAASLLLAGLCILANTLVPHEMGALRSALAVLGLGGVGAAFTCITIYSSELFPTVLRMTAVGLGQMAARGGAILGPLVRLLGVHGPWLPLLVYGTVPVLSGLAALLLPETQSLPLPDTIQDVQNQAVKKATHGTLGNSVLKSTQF
Description: Inhibition of human URAT1 expressed in HEK293 cells assessed as inhibition of [14C]-urate uptake at 10 uM after 2 mins by beta-scintillation counting analysis. Type of data set: cell-based. As to conditions: hek293, 2 min. A digest of the protocol: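 HEK cells overexpressing hURAT1; uric acid uptake measured in presence of compound at 10 µM. Uptake expressed as percent of vehicle control (0.5% DMSO, no inhibitor). Mean ± SD, n = 4.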

The subject of data set [5] is Hepatocyte. Description: Cytotoxicity in hepatocytes isolated from CYP activator dexamethasone-treated C57BL/6J mouse at 1 uM after 18 hrs by LDH assay relative to control. The format is ADME, cell-based. A digest of the protocol:
as §1

The target in another data set is T2, URAT1 (SLC22A12) (Homo sapiens, UniProt Q96S37).
T2 sequence (Q96S37 whole entry): T1 sequence (Q96S37 whole entry)
Description: Inhibition of human URAT1 expressed in HEK293 cells assessed as [14C]-urate uptake at 10 uM after 2 mins by beta-scintillation counting analysis relative to control. As to conditions: HEK293 cells expressing human URAT1, probe [14C]-urate, read-out: Activity. Further details: scale not given: the % may be the effect or the level left. The format is cell-based.

The test system of data set [6] is Hepatocyte. Description: Cytotoxicity in hepatocytes isolated from CYP activator dexamethasone-treated C57BL/6J mouse after 18 hrs by LDH assay relative to control. Type of data set: ADME, cell-based. A digest of the protocol:
as §1

Some results are limits rather than exact numbers.

`CCc1oc2ccccc2c1C(=O)c1cc(O)cc(Br)c1`: the Activity in the data set with Hepatocyte [1] is reported as below 16%; in data set [2], “Non-Toxic”; in data set [3], “Non-Toxic”. Further, in data set [4], the “inhibition (INH)” value was “Active”.

In the case of `CCc1oc2ccccc2c1C(=O)c1cc(O)c(Br)cc1Br`, the Activity is on record as below 16% in the data set with Hepatocyte [1], “Non-Toxic” in data set [2] and “Non-Toxic” in data set [3]. Further, the “inhibition (INH)” value in data set [4] is recorded as “Active”.

Turning to `CCc1oc2ccccc2c1C(=O)c1cccc(O)c1Br`, the Activity was below 16% with Hepatocyte [1], “Non-Toxic” in data set [2] and “Non-Toxic” in data set [3]. For the same compound, in data set [4], the “inhibition (INH)” value was “Active”.

As for `CCc1oc2ccccc2c1C(=O)c1ccc(Br)c(O)c1Br`, the Activity is recorded as below 16% in the data set with Hepatocyte [1], “Non-Toxic” in data set [2] and “Non-Toxic” in data set [3]. Besides, in data set [4], the “inhibition (INH)” value is reported as “Active”.

Turning to `CCc1oc2ccccc2c1C(=O)c1cc(O)ccc1Br`, the values for the Activity (with Hepatocyte [1]; in data set [2]; in data set [3]) were below 16%, “Non-Toxic” and “Non-Toxic”, respectively. The “inhibition (INH)” value in data set [4] is on record as “Active”.

In the case of `CCc1oc2ccccc2c1C(=O)c1ccc(Br)c(O)c1`, the Activity in the data set on Hepatocyte [1] is given as below 16%; in data set [2], “Non-Toxic”; in data set [3] it was “Non-Toxic”. The “inhibition (INH)” value in data set [4] is “Active”.

For `CCc1oc2ccccc2c1C(=O)c1cc(Br)c(O)c(Br)c1` [BENZBROMARONE], the Activity was 27% in the data set on Hepatocyte [5]; 52% in the data set on Hepatocyte [1]; “Toxic” in data set [2]; “Non-Toxic” in data set [3]; “Dose-dependent effect” in the data set with Hepatocyte [6]. For the same compound, the activity at 2 min, 10 µM at URAT1 (SLC22A12) was below 10%.

Values taken from ChEMBL document CHEMBL4325877, “Synthesis of novel benzbromarone derivatives designed to avoid metabolic activation” (Bioorg Med Chem Lett, 2018).
